Active and inactive are the calls of the source. The calls are words filed in the database; no cut-off is given here.

The test system of data set [1] is Mus musculus. The experiment in a line: Increase in spontaneous locomotor activity in ICR Swiss mouse at 10 mg/kg, ip measured after 30 to 270 mins post compound administration. Type of data set: functional, organism-based. More on the design: dose 10 mg/kg. In outline: (§1)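 Male ICR Swiss mice (20-25 g), compound in saline ip, housed three per cage at ≤18 °C. Starting 30 min and 4.5 h after injection, each mouse was placed in a circular actophotometer (25 cm diameter, four photocells, central light) for 30 min. A count was scored per cross of two consecutive beams (locomotion only). Means of at least eight animals per group.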

Data set [2] is described as follows: Toxicity in ip dosed ICR Swiss mouse. Type of data set: organism-based. The note with it: in vivo.
The target in data set [3] is Sodium-dependent serotonin transporter (Rattus norvegicus) (UniProt P31652). Briefly: Inhibition of SERT-mediated 5-HT uptake in Wistar rat brain synaptosomes at 0.2 uM. Type of data set: subcellular.
Sequence of Sodium-dependent serotonin transporter (Rattus norvegicus) (P31652 whole entry): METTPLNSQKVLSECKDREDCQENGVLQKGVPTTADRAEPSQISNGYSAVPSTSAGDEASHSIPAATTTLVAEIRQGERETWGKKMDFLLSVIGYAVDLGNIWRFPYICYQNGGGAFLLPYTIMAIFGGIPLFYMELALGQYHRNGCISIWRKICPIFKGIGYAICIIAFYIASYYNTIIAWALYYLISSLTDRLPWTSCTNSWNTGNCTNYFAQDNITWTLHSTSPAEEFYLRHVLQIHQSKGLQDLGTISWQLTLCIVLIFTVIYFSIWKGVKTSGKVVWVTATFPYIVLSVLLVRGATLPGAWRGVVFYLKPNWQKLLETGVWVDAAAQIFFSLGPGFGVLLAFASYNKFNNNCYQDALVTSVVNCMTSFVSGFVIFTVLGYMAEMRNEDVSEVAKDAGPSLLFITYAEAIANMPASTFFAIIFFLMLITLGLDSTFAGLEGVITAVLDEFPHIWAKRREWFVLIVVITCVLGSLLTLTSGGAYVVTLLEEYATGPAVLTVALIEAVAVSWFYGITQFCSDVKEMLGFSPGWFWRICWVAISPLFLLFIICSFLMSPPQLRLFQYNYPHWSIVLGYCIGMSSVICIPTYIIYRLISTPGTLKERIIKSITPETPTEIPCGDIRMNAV
The subject of data set [4] is Rattus norvegicus. The experiment in a line: Reduction in 5-HT level in Wistar rat brain synaptosomes at 15 mg/kg, ip measured after 4 hrs by fluorometric assay. It is filed as functional. On the set-up: scale not given: the % may be the effect or the level left. Conditions: route intraperitoneal.
The test system of data set [5] is Rattus norvegicus. Briefly: Reduction in 5-HT level in Wistar rat brain synaptosomes at 15 mg/kg, ip measured after 24 hrs by fluorometric assay. It is filed as functional. On the set-up: scale not given: the % may be the effect or the level left. Conditions: route intraperitoneal.
Data set [6] relates to Rattus norvegicus. Briefly: Inhibition of SERT-mediated 5-HT uptake in Wistar rat brain at 15 mg/kg, ip measured after 24 hrs. It is filed as functional. The note with it: route intraperitoneal. In outline: (§2)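 Male Wistar-derived rats were dosed ip (saline vehicle) and killed 24 h or 7 days later. Whole brains were homogenized in 8 vol 0.25 M sucrose.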
The species entered for data set [7] is Rattus norvegicus. The experiment in a line: Ratio of PCA IC50 to compound IC50 for MAO in Wistar rat brain using [3H]serotonin as substrate.
Data set [8] can be described thus: Inhibition of MAO in Wistar rat brain using [3H]serotonin as substrate.
Data set [9] deals with Rattus norvegicus. The experiment in a line: Inhibition of SERT-mediated 5-HT uptake in Wistar rat brain at 7.5 mg/kg, ip measured after 24 hrs. Type of data set: functional. The note with it: route intraperitoneal. In outline: as §2
Data set [10] deals with Rattus norvegicus. Briefly: Inhibition of SERT-mediated 5-HT uptake in Wistar rat brain at 7.5 mg/kg, ip measured after 7 days. It is filed as functional. The note with it: 168 h, route intraperitoneal. In outline: as §2
The subject of data set [11] is Mus musculus. Briefly: Increase in spontaneous locomotor activity in ICR Swiss mouse at 10 mg/kg, ip measured after 4 hrs post compound administration. On the set-up: dose 10 mg/kg. It is filed as functional, organism-based. The method, boiled down: as §1
Data set [12] relates to Rattus norvegicus. Briefly: Reduction in 5-HT level in Wistar rat brain synaptosomes at 7.5 mg/kg, ip measured after 4 hrs by fluorometric assay. It is filed as functional. The note with it: route intraperitoneal. More on the design: scale not given: the % may be the effect or the level left.
For data set [13], the system named is Rattus norvegicus. Briefly: Reduction in 5-HT level in Wistar rat brain synaptosomes at 7.5 mg/kg, ip measured after 24 hrs by fluorometric assay. More on the design: scale not given: the % may be the effect or the level left. Type of data set: functional. Conditions: route intraperitoneal.
In data set [14] the test system is Rattus norvegicus. The experiment in a line: Reduction in 5-HT level in Wistar rat brain synaptosomes at 7.5 mg/kg, ip measured after 7 days by fluorometric assay. The note with it: route intraperitoneal. On the set-up: scale not given: the % may be the effect or the level left. It is filed as functional.
The target of data set [15] is Sodium-dependent serotonin transporter (Rattus norvegicus, UniProt P31652). The experiment in a line: Inhibition of SERT-mediated 5-HT uptake in Wistar rat brain synaptosomes. It is filed as subcellular.
Sequence of Sodium-dependent serotonin transporter (P31652 whole entry): as above
Data set [16] concerns Rattus norvegicus. The experiment in a line: Inhibition of SERT-mediated 5-HT uptake in Wistar rat brain at 15 mg/kg, ip measured after 7 days. Type of data set: functional. The note with it: 168 h, route intraperitoneal. The method, boiled down:
as §2

Data set [17] concerns Rattus norvegicus. Briefly: Reduction in 5-HT level in Wistar rat brain synaptosomes at 15 mg/kg, ip measured after 7 days by fluorometric assay. It is filed as functional. More on the design: scale not given: the % may be the effect or the level left. The note with it: route intraperitoneal.

As a reminder, the LD50 is the dose at which mortality reaches 50%. By inhibition is commonly meant the percentage by which the read-out fell short of the control. Take `CC(N)Cc1cccs1.Cl` (racemic): the result with Mus musculus [1] was Active. The molecule further showed an LD50 in data set [2] of 162 mg/kg. The molecule also came in with an inhibition in [3] of 5.3%. This molecule yielded an Activity with Rattus norvegicus [4] of 4.3%.
In general, inhibition in vivo refers to the drop in the measured response relative to a control, in per cent. Turning to `CC(N)Cc1cc(Cl)cs1.Cl` (racemic), the outcome with Mus musculus [1] was Active. The same molecule gave a median lethal dose (LD50) in [2] of 128 mg/kg. Moreover, the inhibition in data set [3] is 18.7%. Besides, the values for the Activity in the data set on Rattus norvegicus [4] and in the data set on Rattus norvegicus [5] were 22.1% and 18.3%, respectively. In the data set on Rattus norvegicus [6], this molecule came in with an inhibition in vivo at 15 mg/kg of 6.7%.
Usually IC50 stands for the point on the concentration scale where inhibition reaches its midpoint. `CC(N)Cc1scc(Cl)c1Cl.Cl` (racemic): in the data set filed under Rattus norvegicus [7], the Ratio IC50 was 15. In the data set with Mus musculus [1], the outcome was Active. This molecule also returned an LD50 in data set [2] of 121 mg/kg. This molecule also registered a concentration for half-maximal inhibition (IC50) in data set [8] of 250 nM. Also, the inhibition in data set [3] is 27.5%. Moreover, the figures for the Activity with Rattus norvegicus [4] and in the data set with Rattus norvegicus [5] were 10.3% and 11.7%, respectively. The molecule further came in with an inhibition in vivo at 15 mg/kg with Rattus norvegicus [6] of 0.4%.
On to `CC(N)Cc1sccc1Cl.Cl` (racemic), for which the result in the data set with Mus musculus [1] was inactive. Also, the 50% lethal dose (LD50) in data set [2] was 101 mg/kg. This molecule displayed an inhibition in data set [3] of 6.6%. This molecule had an Activity with Rattus norvegicus [4] of 2.8%.
In the case of `CC(N)Cc1ccc(Cl)cc1.Cl` (racemic), the inhibition in vivo at 7.5 mg/kg amounted to 45.5% in the data set on Rattus norvegicus [9] and 34.3% in the data set on Rattus norvegicus [10]. Besides, the result in the data set with Mus musculus [11] was Active. In data set [2], this molecule came in with an LD50 of 64 mg/kg. Also, the IC50 turned out to be 3700 nM in data set [8] and 500 nM in data set [15]. Besides, in [3], the inhibition is 38.4%. The Activity with Rattus norvegicus [12] came out at 48.6%; with Rattus norvegicus [13] it was 47.6%; with Rattus norvegicus [14], 63.7%.
Take `CC(N)Cc1cc(Cl)c(Cl)s1.Cl` (racemic): the inhibition in vivo at 15 mg/kg is 32.4% with Rattus norvegicus [16] and 30.4% with Rattus norvegicus [6]. In addition, in the data set with Mus musculus [1], the result was Active. Besides, the LD50 in data set [2] came out at 133 mg/kg. Also, the inhibition in [3] was 40.5%. The Activity in the data set on Rattus norvegicus [4] worked out at 49.3%; in the data set on Rattus norvegicus [5], 50.7%; in the data set on Rattus norvegicus [17] it was 41.6%. This molecule also gave an IC50 in [15] of 450 nM.
Regarding `CC(N)Cc1sc(Cl)cc1Cl.Cl` (racemic), the outcome in the data set with Mus musculus [1] was inactive. The same molecule displayed a median lethal dose (LD50) in [2] of 135 mg/kg. In [8], the IC50 was 2500 nM. The inhibition in [3] stood at 19.4%. The Activity with Rattus norvegicus [4] is listed as 12.1%; in the data set with Rattus norvegicus [5], 13.3%. In the data set with Rattus norvegicus [6], this molecule had an inhibition in vivo at 15 mg/kg of 24.5%.
`CC(N)Cc1ccc(Cl)s1.Cl` (racemic): the result with Mus musculus [1] and with Mus musculus [11] was Active. In data set [2], this molecule displayed an LD50 of 113 mg/kg. The inhibition in data set [3] came out at 17.7%. The Activity turned out to be 14.5% in the data set with Rattus norvegicus [4] and 15.4% in the data set with Rattus norvegicus [5]. Besides, the inhibition in vivo at 15 mg/kg in the data set on Rattus norvegicus [6] was found to be 4.1%.

(Values after ChEMBL document CHEMBL3244091, “Effects of thiophene analogues of chloroamphetamines on central serotonergic mechanisms” (J Med Chem, 1978).)
